Laboratory results published in ChEMBL document CHEMBL3414553, “Novel imidazo[2,1-b]-1,3,4-thiadiazoles as promising antifungal agents against clinical isolate of Cryptococcus neoformans” (2015).
Values after ≈ are worked out from the molar mass of the structure shown.

Tests used:
Assay type in all cases: functional
[1] = tested on: Aspergillus niger; assay: Antifungal activity against Aspergillus niger ATCC 16404 after 24 hrs by two-fold broth microdilution method; settings: ATCC 16404, 24 h
Summary of the method: (§1)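 Strains subcultured one day before testing; colonies suspended in sterile water and adjusted to 0.5 McFarland (1.5 × 10^8 cfu/ml). Two-fold dilutions in MHB (medium pH 7.4 ± 0.1), final 200 to 0.39 µg/ml. Incubated 37 ± 1 °C for 24 h, then resazurin (0.4 mg/ml) added for a further 5 h. MIC read by colour: blue = no growth, pink = growth.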

[2] = tested on: Pseudomonas aeruginosa; assay: Antibacterial activity against Pseudomonas aeruginosa ATCC 27853 after 24 hrs by two-fold broth microdilution method; settings: ATCC 27853, 24 h; summary of the method: as §1
[3] = tested on: Candida albicans; assay: Antifungal activity against Candida albicans clinical isolate after 24 hrs by two-fold broth microdilution method; summary of the method: as §1
[4] = tested on: Cryptococcus neoformans; assay: Antifungal activity against […] clinical isolate after 24 hrs by two-fold broth microdilution method; summary of the method: as §1
[5] = tested on: Candida albicans; assay: Antifungal activity against Candida albicans ATCC 90028 after 24 hrs by two-fold broth microdilution method; settings: ATCC 90028, 24 h; summary of the method: as §1
[6] = tested on: Escherichia coli; assay: Antibacterial activity against Escherichia coli ATCC 35218 after 24 hrs by two-fold broth microdilution method; settings: ATCC 35218, 24 h; summary of the method: as §1
[7] = tested on: Cryptococcus neoformans; assay: Antifungal activity against […] ATCC 66031 after 24 hrs by two-fold broth microdilution method; settings: ATCC 66031, 24 h; summary of the method: as §1
[8] = tested on: Bacillus subtilis; assay: Antibacterial activity against Bacillus subtilis ATCC 6051 after 24 hrs by two-fold broth microdilution method; settings: ATCC 6051, 24 h; summary of the method: as §1
[9] = tested on: Staphylococcus aureus; assay: Antibacterial activity against Staphylococcus aureus ATCC 25923 after 24 hrs by two-fold broth microdilution method; settings: ATCC 25923, 24 h; summary of the method: as §1
[10] = tested on: Mycobacterium tuberculosis; assay: Antimicrobial activity against Mycobacterium tuberculosis H37Rv
Summary of the method: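 M. tuberculosis H37Rv grown 5 d in 7H9-Tw-OADC with 10-point two-fold serial dilutions from DMSO (final DMSO 2%). Top concentration 200 µM, or 50-fold below the stock for poorly soluble compounds. Controls: medium/DMSO background, 100 µM rifampicin for zero growth, DMSO for maximum growth, plus a rifampicin dose-response. Growth read by OD590 and fluorescence (Ex 560/Em 590).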

| SMILES | MIC [1] [µg/mL] | MIC [2] [µg/mL] | MIC [3] [µg/mL] | MIC [4] [µg/mL] | MIC [5] [µg/mL] | MIC [6] [µg/mL] | MIC [7] [µg/mL] | MIC [8] [µg/mL] | MIC [9] [µg/mL] | MIC [10] [µg/mL] |
| --- | --- | --- | --- | --- | --- | --- | --- | --- | --- | --- |
| O=C(/C=C/c1c(-c2ccc(Br)cc2)nc2sc(-c3ccccc3Cl)nn12)c1cccs1 | > 200 | > 200 | > 200 | 200 (≈ 380 µM) | 50 (≈ 94.9 µM) | > 200 | 200 (≈ 380 µM) | > 200 | > 200 | – |
| O=C(/C=C/c1c(-c2ccc(Br)cc2)nc2sc(-c3ccccc3)nn12)c1ccccc1 | > 200 | > 200 | > 200 | 200 (≈ 411 µM) | > 200 | > 200 | 25 (≈ 51.4 µM) | > 200 | > 200 | – |
| Cc1ccc(C(=O)/C=C/c2c(-c3ccc(Br)cc3)nc3sc(-c4ccccc4)nn23)cc1 | > 200 | > 200 | > 200 | 100 (≈ 200 µM) | 25 (≈ 50 µM) | > 200 | 25 (≈ 50 µM) | > 200 | > 200 | – |
| O=C(/C=C/c1c(-c2ccc(Br)cc2)nc2sc(-c3ccccc3)nn12)c1cccs1 | > 200 | > 200 | > 200 | 6.25 (≈ 12.7 µM) | 200 (≈ 406 µM) | > 200 | 6.25 (≈ 12.7 µM) | > 200 | > 200 | – |
| O=C(/C=C/c1c(-c2ccc(Br)cc2)nc2sc(-c3ccc(Cl)cc3)nn12)c1ccccc1 | > 200 | > 200 | > 200 | 12.5 (≈ 24 µM) | > 200 | > 200 | 6.25 (≈ 12 µM) | > 200 | > 200 | – |
| Cc1ccc(C(=O)/C=C/c2c(-c3ccc(Br)cc3)nc3sc(-c4ccc(Cl)cc4)nn23)cc1 | > 200 | > 200 | > 200 | 6.25 (≈ 11.7 µM) | 50 (≈ 93.5 µM) | > 200 | 3.12 (≈ 5.84 µM) | > 200 | > 200 | – |
| O=C(/C=C/c1c(-c2ccc(Br)cc2)nc2sc(-c3ccc(Cl)cc3)nn12)c1cccs1 | > 200 | > 200 | > 200 | 12.5 (≈ 23.7 µM) | 25 (≈ 47.5 µM) | > 200 | 12.5 (≈ 23.7 µM) | > 200 | > 200 | – |
| COc1ccc(-c2nn3c(/C=C/C(=O)c4ccccc4)c(-c4ccc(Br)cc4)nc3s2)cc1 | > 200 | > 200 | > 200 | 12.5 (≈ 24.2 µM) | 50 (≈ 96.8 µM) | 200 (≈ 387 µM) | 3.12 (≈ 6.05 µM) | > 200 | > 200 | – |
| COc1ccc(-c2nn3c(/C=C/C(=O)c4ccc(C)cc4)c(-c4ccc(Br)cc4)nc3s2)cc1 | > 200 | > 200 | > 200 | 3.12 (≈ 5.89 µM) | 200 (≈ 377 µM) | 200 (≈ 377 µM) | 1.56 (≈ 2.94 µM) | > 200 | > 200 | – |
| COc1ccc(-c2nn3c(/C=C/C(=O)c4cccs4)c(-c4ccc(Br)cc4)nc3s2)cc1 | > 200 | > 200 | > 200 | 200 (≈ 383 µM) | 100 (≈ 191 µM) | > 200 | 25 (≈ 47.9 µM) | > 200 | > 200 | – |
| Brc1ccc(-c2nc3sc(-c4ccccc4Br)nn3c2/C=N/C2CC2)cc1 | 100 (≈ 199 µM) | 50 (≈ 99.6 µM) | 50 (≈ 99.6 µM) | 200 (≈ 398 µM) | 25 (≈ 49.8 µM) | 200 (≈ 398 µM) | 100 (≈ 199 µM) | 200 (≈ 398 µM) | 200 (≈ 398 µM) | – |
| Brc1ccc(-c2nc3sc(-c4ccccc4Br)nn3c2/C=N/C2CCCCC2)cc1 | 50 (≈ 91.9 µM) | 50 (≈ 91.9 µM) | 50 (≈ 91.9 µM) | 200 (≈ 367 µM) | 50 (≈ 91.9 µM) | 200 (≈ 367 µM) | 100 (≈ 184 µM) | 200 (≈ 367 µM) | 200 (≈ 367 µM) | – |
| Clc1ccccc1-c1nn2c(/C=N/C3CC3)c(-c3ccc(Br)cc3)nc2s1 | 100 (≈ 218 µM) | 50 (≈ 109 µM) | 50 (≈ 109 µM) | > 200 | 25 (≈ 54.6 µM) | 200 (≈ 437 µM) | 100 (≈ 218 µM) | 200 (≈ 437 µM) | 200 (≈ 437 µM) | – |
| O=C(NN=C1CCCCC1)c1ccncc1 | – | – | – | – | – | – | – | – | – | 30 (≈ 138 µM) |
| CC1(C)S[C@@H]2[C@H](NC(=O)[C@H](N)c3ccc(O)cc3)C(=O)N2[C@H]1C(=O)O [AMOXICILLIN] | – | < 0.39 | – | – | – | < 0.39 | – | < 0.39 | < 0.39 | – |
| C[C@@H]1[C@H](O)[C@@H](C)/C=C/C=C/C=C/C=C/C=C/C=C/C=C/[C@H](O[C@@H]2O[C@H](C)[C@@H](O)[C@H](N)[C@@H]2O)C[C@@H]2O[C@](O)(C[C@@H](O)C[C@@H](O)[C@H](O)CC[C@@H](O)C[C@@H](O)CC(=O)O[C@H]1C)C[C@H](O)[C@H]2C(=O)O [AMPHOTERICIN B] | 1.95 (≈ 2.11 µM) | – | 25 (≈ 27.1 µM) | 1 (≈ 1.08 µM) | 0.25 (≈ 0.271 µM) | – | 1 (≈ 1.08 µM) | – | – | – |
